The values below come from ChEMBL document CHEMBL1144948, “Design and synthesis of 1,5-diarylbenzimidazoles as inhibitors of the VEGF-receptor KDR” (Bioorg Med Chem Lett, 2003).

The nature of data set [1]: CL (clearance) of compound was determined as average of four rats at each dose of 5 mg/kg intravenous and 16 mg/kg peroral administration. Format: ADME, organism-based. The conditions noted are these: rat, in vivo. In short, it runs like this: (§1)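 Rats (n=4 per route, averaged) dosed 5 mpk iv as a DMSO solution and 16 mpk po as a suspension in 0.5% methocel.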
Data set [2] can be described thus: Solubility at pH 5.2. Format: physicochemical. The conditions noted are these: buffer. An outline of the steps:
(§2)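 Saturated compound solution in pH-adjusted buffer is filtered. Concentration comes from the HPLC peak area compared against standard methanolic solutions.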

The next data set deals with HUVEC. In words: Inhibition of HUVEC cell proliferation. The conditions noted are these: Homo sapiens.
The next data set is filed under the species Homo sapiens. In words: Compound tested for ability to bind to human plasma protein. In kind it is cell-free. An outline of the steps:
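Human plasma binding: buffer solutions of test compound equilibrated with human plasma, free and bound drug separated by ultrafiltration, free compound concentration measured by HPLC; reported as percent bound.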

The nature of data set [3]: CL (clearance) of compound was determined after intravenous administration in average of two dogs at a dose of 1 mg/kg. Format: ADME, organism-based, Canis lupus familiaris. Further details: dose 1 mg/kg, route intravenous. The conditions noted are these: dog, in vivo. An outline of the steps:
(§3)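 Dogs (n=2, averaged) received 1 mpk iv as a solution in DMSO.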

Data set [4] is described as follows: Half life period (t1/2) of compound was determined after intravenous administration in average of two dogs at a dose of 1 mg/kg. More on the design: dose 1 mg/kg, route intravenous. In kind it is ADME, organism-based, Canis lupus familiaris. The conditions noted are these: dog, in vivo. In short, it runs like this:
as §3

Data set [5] in a line: Oral bioavailability (F%) of compound was determined as average of four rats at each dose of 5 mg/kg intravenous and 16 mg/kg peroral administration. The conditions noted are these: rat, in vivo. Format: ADME, organism-based. An outline of the steps:
as §1

Data set [6] is described as follows: Solubility at pH 7.4. The conditions noted are these: buffer. In kind it is physicochemical. In short, it runs like this:
as §2

Data set [7] can be described thus: Half life period as average of four rats at each dose of 5 mg/kg intravenous and 16 mg/kg peroral administration. Format: ADME, organism-based. The conditions noted are these: rat, in vivo. An outline of the steps:
as §1

Data set [8] can be described thus: Partition coefficient (logP). The conditions noted are these: octanol/water. Format: physicochemical. An outline of the steps:
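Shake-flask partition: a methanolic sample aliquot added to equal volumes of 1-octanol and pH 7.4 buffer, equilibrated 8 h, then compound concentration measured in each phase.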

Data set [9] is described as follows: Volume distribution of compound was determined as average of four rats at each dose of 5 mg/kg intravenous and 16 mg/kg peroral administration. Format: ADME, organism-based. The conditions noted are these: rat, in vivo, read-out: Vdss. In short, it runs like this:
as §1

The nature of data set [10]: Volume distribution (Vdss) of compound was determined after intravenous administration in average of two dogs at a dose of 1 mg/kg. Format: ADME, organism-based, Canis lupus familiaris. The conditions noted are these: dog, in vivo, read-out: Vdss. More on the design: dose 1 mg/kg, route intravenous. In short, it runs like this:
as §3

Data set [11] can be described thus: CL (clearance) of compound was determined as average of four rats at each dose of 5 mg/kg intravenous and 20 mg/kg peroral administration. In kind it is ADME, organism-based. The conditions noted are these: rat, in vivo. An outline of the steps: (§4)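 Rats, four per route and values averaged; 5 mpk iv given as a solution in DMSO, 20 mpk po as a suspension in 0.5% methocel.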

Data set [12] in a line: Oral bioavailability (F%) of compound was determined as average of four rats at each dose of 5 mg/kg intravenous and 20 mg/kg peroral administration. Format: ADME, organism-based. The conditions noted are these: rat, in vivo. An outline of the steps: as §4
A short description of data set [13]: Volume distribution of compound was determined as average of four rats at each dose of 5 mg/kg intravenous and 20 mg/kg peroral administration. Format: ADME, organism-based. The conditions noted are these: rat, in vivo, read-out: Vdss. An outline of the steps: as §4
The nature of data set [14]: Half life period as average of four rats at each dose of 5 mg/kg intravenous and 20 mg/kg peroral administration. Format: ADME, organism-based. The conditions noted are these: rat, in vivo. In short, it runs like this: as §4
Data set [15] is described as follows: Solubility atpH 5.2. Format: physicochemical. The conditions noted are these: pH 5.2. In short, it runs like this: as §2

SMILES strings stand for the structures. In brackets after ≈: the same amount, converted by molar mass.

As a reminder, the solubility is the concentration that dissolves in the medium under given conditions. A low value points to a poorly soluble substance. As usually defined, the IC50 is the concentration needed to halve the response being measured. Read a high IC50 as weaker potency. Usually half-life stands for the time needed for the level to fall by half in the phase considered. For orientation: bioavailability means the share of a dose that reaches the circulation, judged against a reference dose that is usually intravenous. A high value points to much systemic uptake. One may read the logP as the decadic logarithm of the partition coefficient of the neutral form, usually between octanol and water. A high value points to a more lipophilic compound. In the case of `c1ccc(-n2cnc3cc(-c4ccc(OCCN5CCCCC5)cc4)ccc32)cc1`, the clearance in [1] stood at 14.4 mL/min/kg; in data set [3], 4.6 mL/min/kg. The results for the solubility in data set [2] and in [6] were 120 µg/mL (≈ 0.302 mM) and below 0.01 µg/mL, respectively. This molecule also displayed an IC50 with HUVEC of 87 nM. This molecule came in with a Binding in the data set listed under Homo sapiens of 99.4%. The half-life was 5.2 h in data set [4] and 6.1 h in data set [7]. The molecule also registered a bioavailability in [5] of 76%. In data set [8], the logP was 4.29. The results for the Vd in data set [9] and in data set [10] were 1.9 L/kg and 3.1 L/kg, respectively.

For the molecule `c1ccc(-n2cnc3cc(-c4ccc(NCCN5CCOCC5)nc4)ccc32)cc1`, in the data set on HUVEC, the IC50 was found to be 213 nM.

Molecule `O=c1ccc(-c2ccc3c(c2)ncn3-c2ccccc2)cn1CCN1CCCCC1` gave a Binding in the data set listed under Homo sapiens of 85%. The molecule also registered a solubility in data set [6] above 1000 µg/mL.

As to `c1ccc(-n2cnc3cc(-c4ccc(OCCN5CCCCC5)nc4)ccc32)cc1`, the IC50 in the data set with HUVEC was 122 nM. This counts as sub-micromolar.

`O=c1nc(-c2ccc3c(c2)ncn3-c2ccccc2)ccn1CCCN1CCCCC1` registered an IC50 with HUVEC of 164 nM.

Molecule `O=c1ccc(-c2ccc3c(c2)ncn3-c2ccccc2)cn1CCCN1CCCCC1` had an IC50 with HUVEC of 152 nM.

Turning to `c1ccc(-n2cnc3cc(-c4ccc(OCCN5CCCCC5)cc4)cnc32)cc1`, the solubility in data set [2] worked out at 6460 µg/mL (≈ 16.2 mM); in data set [6] it was 21 µg/mL (≈ 0.0527 mM). For the same molecule, the half-maximal inhibitory concentration (IC50) in the data set on HUVEC came to 48 nM. This molecule came in with a Binding in the data set filed under Homo sapiens of 97.4%. For the same molecule, the lipophilicity (logP) in [8] was 3.55.

`COc1ccc(-c2ccc3c(c2)ncn3-c2ccccc2)cc1` yielded a concentration for half-maximal inhibition (IC50) with HUVEC above 1000 nM.

`O=c1cc(-c2ccc3c(c2)ncn3-c2ccccc2)ccn1CCCN1CCCCC1`: the figures for the clearance in [11] and in data set [3] were 17.3 mL/min/kg and 8.9 mL/min/kg, respectively. The molecule further came in with an IC50 with HUVEC of 37 nM. In the data set filed under Homo sapiens, the Binding is 80.7%. Moreover, the half-life is 10.4 h in data set [4] and 2.9 h in [14]. The same molecule showed a bioavailability in data set [12] of 73%. Moreover, the Vd in data set [13] is 3.9 L/kg; in data set [10], 7.9 L/kg. Besides, the solubility was determined as 8400 µg/mL (≈ 20.4 mM) in data set [6] and 33900 µg/mL (≈ 82.2 mM) in data set [15]. This molecule gave a logP in data set [8] of 2.25.
